Test results: ChEMBL document CHEMBL4145471, “New 1,5 and 2,5-disubstituted tetrazoles-dependent activity towards surface barrier of Candida albicans” (Eur J Med Chem, 2018)

Columns and labels:
[1] = tested on: Candida albicans; experiment: Synergistic antifungal activity against Candida albicans ATCC 90028 at 20 ug/ml after 48 hrs in presence of 1.25 ug/ml fluconazol by checkerboard assay relative to control; type: functional
How it was run: (§1)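 Checkerboard in C. albicans ATCC 90028, inoculum prepared per CLSI M27-A3 in RPMI. Fluconazole serially diluted 80-1.25 µg/mL across the plate against the partner compound at 80-1.25 µg/mL final. Incubated 48 h at 35°C. Metabolic activity read by XTT reduction at 475 nm (660 nm reference), given as % of the untreated growth control.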

[2] = tested on: Candida albicans; experiment: Synergistic antifungal activity against Candida albicans ATCC 90028 at 1.25 ug/ml after 48 hrs in presence of 20 ug/ml fluconazol by checkerboard assay relative to control; type: functional
How it was run: (§2)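 Checkerboard per M27-A3 against ATCC 90028: fluconazole at 80–1.25 µg/mL horizontally and partner compound at 80–1.25 µg/mL vertically, 100 µL yeast inoculum per well, 35°C for 48 h. After 48 h, metabolic activity was measured by XTT reduction at 475 nm (660 nm reference) relative to untreated growth control. FIC index is the sum of the FICs; <1 was defined as synergism and >1 as antagonism.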

[3] = tested on: Caco-2; experiment: Cytotoxicity against human Caco2 cells assessed as reduction in cell viability at 16 ug/ml after 18 hrs by XTT assay ralative to control; type: cell-based; details: caco-2, 18 h
How it was run: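 Caco-2 cells were exposed to compound at 256, 16 or 0.0313 µg/mL for 18 h, then given XTT reagent for 4–6 h. Absorbance was read at 475 nm with a 660 nm reference, and viability and toxicity were expressed as %. CC50 was taken as the concentration giving 50% viability loss. Means ± SD of three independent experiments, samples in duplicate.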

[4] = tested on: Candida albicans; experiment: Synergistic antifungal activity against Candida albicans ATCC 90028 at 5 ug/ml after 48 hrs in presence of 2.5 ug/ml fluconazol by checkerboard assay relative to control; type: functional
How it was run: (§3)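 Checkerboard microdilution (M27-A3) on C. albicans ATCC 90028 in RPMI 1640: fluconazole (80-1.25 µg/mL) crossed with tetrazole (80-1.25 µg/mL final), incubated at 35°C for 48 h. Growth by OD405 at 18 and 48 h, endpoint taken as 100% inhibition. FIC index = sum of the two agents' FICs; <1 synergism, >1 antagonism.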

[5] = tested on: Candida albicans; experiment: Synergistic antifungal activity against Candida albicans ATCC 90028 at 1.25 ug/ml after 48 hrs in presence of 1.25 ug/ml fluconazol by checkerboard assay relative to control; type: functional; details: ATCC 90028, 48 h, read-out: GI; how it was run: as §2
[6] = tested on: Candida albicans; experiment: Antifungal activity against Candida albicans ATCC 90028 assessed as inhibition of metabolic activity at 10 ug/ml after 48 hrs in presence of 5 ug/ml fluconazol by XTT assay relative to control; type: functional; details: values are per cent of control
How it was run: (§4)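 Checkerboard against strain ATCC 90028, inoculum per M27-A3: fluconazole 80-1.25 µg/mL on one axis, tetrazole 80-1.25 µg/mL on the other. Plates at 35°C for 48 h, then XTT metabolic reduction read at 475 nm (660 nm reference). Activity is the drop in mean absorbance against untreated growth control. FICs and their summed FIC index are taken at 50% reduction in metabolic activity.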

[7] = tested on: Candida albicans; experiment: Synergistic antifungal activity against Candida albicans ATCC 90028 at 1.25 ug/ml after 48 hrs in presence of 10 ug/ml fluconazol by checkerboard assay relative to control; type: functional; how it was run: as §2
[8] = tested on: Candida albicans; experiment: Fungicidal activity against Candida albicans ATCC 90028 at 16 ug/ml after 48 hrs by M27-A3 microdilution method; type: functional
How it was run: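 After 48 h at 35°C in M27-A3 microdilution plates (compound at 16 µg/mL), 50 µL aliquots from treated and solvent-control wells were diluted 10^4 in PBS and plated on drug-free Sabouraud dextrose agar, then incubated 48 h at 35°C. Reduction R = lg CFU/mL control − lg CFU/mL treated; R ≥ 3 defined as fungicidal.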

[9] = tested on: Candida albicans; experiment: Synergistic antifungal activity against Candida albicans ATCC 90028 at 10 ug/ml after 48 hrs in presence of 40 ug/ml fluconazol by checkerboard assay relative to control; type: functional; how it was run: as §2
[10] = tested on: Candida albicans; experiment: Antifungal activity against Candida albicans ATCC 90028 at 0.5 ug/ml after 48 hrs relative to control; type: functional
How it was run: (§5)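 Planktonic broth microdilution per M27-A3 in MOPS-buffered RPMI 1640 (pH 7.0), final inoculum 1.8×10^3 cells/mL, compounds 0.0313–16 µg/mL from 1600 µg/mL stocks in ethanol or DMSO. Incubated at 35°C without agitation; OD405 read at 18 and 48 h. % inhibition was derived from test, sterility (no inoculum) and solvent growth-control wells. Amphotericin B at 0.5 µg/mL served as the 100% control.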

[11] = tested on: Candida albicans; experiment: Synergistic antifungal activity against Candida albicans ATCC 90028 at 40 ug/ml after 48 hrs in presence of 2.5 ug/ml fluconazol by checkerboard assay relative to control; type: functional; how it was run: as §3
[12] = tested on: Candida albicans; experiment: Antifungal activity against Candida albicans ATCC 90028 assessed as inhibition of metabolic activity at 1.25 ug/ml after 48 hrs in presence of 10 ug/ml fluconazol by XTT assay relative to control; type: functional; details: values are per cent of control; how it was run: as §4
[13] = tested on: Candida albicans; experiment: Synergistic antifungal activity against Candida albicans ATCC 90028 at 5 ug/ml after 48 hrs in presence of 20 ug/ml fluconazol by checkerboard assay relative to control; type: functional; how it was run: as §1
[14] = tested on: Candida albicans; experiment: Antifungal activity against Candida albicans ATCC 90028 assessed as inhibition of metabolic activity at 10 ug/ml after 48 hrs in presence of 1.25 ug/ml fluconazol by XTT assay relative to control; type: functional; details: values are per cent of control; how it was run: as §4
[15] = tested on: Candida albicans; experiment: Antifungal activity against Candida albicans ATCC 90028 at 8 ug/ml after 48 hrs relative to control; type: functional; how it was run: as §5
[16] = tested on: Candida albicans; experiment: Synergistic antifungal activity against Candida albicans ATCC 90028 at 20 ug/ml after 48 hrs in presence of 2.5 ug/ml fluconazol by checkerboard assay relative to control; type: functional; how it was run: as §3
[17] = tested on: Candida albicans; experiment: Synergistic antifungal activity against Candida albicans ATCC 90028 assessed as fluconazol FIC at 1.25 to 80 ug/ml after 48 hrs by checkerboard assay; type: functional; how it was run: as §2
[18] = tested on: Candida albicans; experiment: Synergistic antifungal activity against Candida albicans ATCC 90028 at 10 ug/ml after 48 hrs in presence of 5 ug/ml fluconazol by checkerboard assay relative to control; type: functional; how it was run: as §2
[19] = tested on: Candida albicans; experiment: Synergistic antifungal activity against Candida albicans ATCC 90028 at 20 ug/ml after 48 hrs in presence of 10 ug/ml fluconazol by checkerboard assay relative to control; type: functional; how it was run: as §1

SMILES | growth inhibition (GI) [1] | growth inhibition (GI) [2] | Activity [3] | growth inhibition (GI) [4] | inhibition of growth at 1.25 µg/mL [5] | residual activity [6] | growth inhibition (GI) [7] | Activity [8] | growth inhibition (GI) [9] | Activity [10] | growth inhibition (GI) [11] | residual activity [12] | growth inhibition (GI) [13] | residual activity [14] | Activity [15] | growth inhibition (GI) [16] | FIC [17] | growth inhibition (GI) [18] | growth inhibition (GI) [19] | fold change (FC) [17]
Cc1ccc(-c2nnn(CCCN3CCOCC3)n2)cc1 | 98.75% | 99.46% | 27.73% | 98.9% | 99% | 100% | 99.59% | 0.56 log10CFU/ml | 98.78% | 99.18% | 99.77% | 100% | 99.16% | 100% | 99.39% | 99.31% | 5 | 98.12% | 99.32% | 
ClCCCn1nnnc1-c1ccccc1Cl | 100% | 99.58% | 25.49% | 99.14% | 99.7% | 100% | 99.66% | 0.18 log10CFU/ml | 99.29% | 99.22% | 99.14% | 62.08% | 99.67% | 73.65% | 99.06% | 99.25% | 5 | 98.9% | 99.73% | 5
CCOC(=O)CCn1nnc(-c2ccccc2)n1 | 99.79% | 99.65% | 50.46% | 99.77% | 99.8% | 100% | 99.65% | 0.33 log10CFU/ml | 99.34% | 99.31% | 99.74% | 74.44% | 99.58% | 90.58% | 98.86% | 99.63% | 5 | 98.97% | 99.52% | 
